Source: ChEMBL document CHEMBL3865821, “Amino substituted benzimidazo[1,2-a]quinolines: Antiproliferative potency, 3D QSAR study and DNA binding properties” (Eur J Med Chem, 2016)
Active and inactive are the calls of the source. The calls are words filed in the database; no cut-off is given here.

Legend:
[1] = Antiproliferative activity against human MCF7 cells after 72 hrs by MTT assay; type: functional, cell-based; conditions: MCF7, 72 h
Method in brief: (§1)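 Tumour cells were grown as monolayers in DMEM with 10 % FBS, 2 mM L-glutamine, penicillin and streptomycin at 37 °C under 5 % CO₂. Tenfold dilutions from 10^-8 to 10^-4 M were applied for 72 h, followed by MTT read at 570 nm. IC50 came from linear regression of percentage growth; at least two experiments, quadruplicate points.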

[2] = Antiproliferative activity against human HCT116 cells after 72 hrs by MTT assay; type: functional, cell-based; conditions: HCT-116, 72 h; method in brief: as §1
[3] = Antiproliferative activity against human H460 cells after 72 hrs by MTT assay; type: functional, cell-based; conditions: NCI-H460, 72 h
Method in brief: as §1, with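 “CO₂. They were seeded at 3×10^4 cells/mL (HCT 116, H460) or 5×10^4 cells/mL (MCF-7).” for “CO₂.”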

[4] = Binding affinity to duplex calf thymus DNA assessed as change in melting temperature at drug/DNA ratio of 0.5 by spectrophotometric analysis
Method in brief: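 Calf-thymus DNA at 20 μM was heated with or without compound at 10 or 20 μM (drug/base-pair ratio 0.5 or 1) in BPE buffer (6 mM Na₂HPO₄, 2 mM NaH₂PO₄, 1 mM EDTA, pH 7.1). A260 was read every minute from 20 to 100 °C, rising 1 °C per min, and ΔTm was derived.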

[5] = target: T1, DNA topoisomerase 1 (Homo sapiens) (UniProt P11387); experiment: Poison activity at human DNA topoisomerase 1 assessed as increase in intensity of nicked form of DNA at 100 uM using pUC19 supercoiled plasmid DNA as substrate preincubated for 15 mins followed by DNA topoisomerase 1 addition measured after 30 mins by agarose gel electrophoresis
T1 sequence (whole entry): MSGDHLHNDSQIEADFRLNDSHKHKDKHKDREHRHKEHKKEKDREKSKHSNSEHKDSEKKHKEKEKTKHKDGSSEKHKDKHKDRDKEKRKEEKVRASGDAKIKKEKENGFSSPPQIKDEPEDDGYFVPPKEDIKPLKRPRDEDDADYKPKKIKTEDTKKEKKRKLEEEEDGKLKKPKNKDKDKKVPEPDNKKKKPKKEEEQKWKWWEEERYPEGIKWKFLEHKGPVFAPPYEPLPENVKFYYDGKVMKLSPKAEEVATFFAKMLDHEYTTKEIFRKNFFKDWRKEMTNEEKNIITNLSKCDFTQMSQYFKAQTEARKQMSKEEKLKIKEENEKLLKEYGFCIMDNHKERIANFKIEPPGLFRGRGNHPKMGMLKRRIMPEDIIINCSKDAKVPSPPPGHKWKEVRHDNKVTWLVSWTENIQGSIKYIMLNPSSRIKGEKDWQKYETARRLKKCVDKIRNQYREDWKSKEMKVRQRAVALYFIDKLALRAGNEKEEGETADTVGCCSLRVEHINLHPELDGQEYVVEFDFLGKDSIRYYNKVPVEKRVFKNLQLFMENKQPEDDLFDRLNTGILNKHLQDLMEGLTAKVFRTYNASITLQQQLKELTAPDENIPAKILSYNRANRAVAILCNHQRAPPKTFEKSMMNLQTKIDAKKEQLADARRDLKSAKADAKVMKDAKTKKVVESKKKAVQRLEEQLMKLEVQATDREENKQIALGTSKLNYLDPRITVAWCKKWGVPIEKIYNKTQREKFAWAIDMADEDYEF
Method in brief: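 Supercoiled pUC19 plasmid was treated with human topoisomerase I, alone or with compound, and topoisomers were resolved by agarose gel electrophoresis. Poisoning, seen as nicked plasmid, was assessed on ethidium bromide-containing agarose gels at up to 100 μM compound.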

Compound `N#Cc1c(N2CCCC2)c2ccc(N3CCCC3)cc2n2c1nc1ccccc12` has an IC50 ([1]; read-out: IC50) of 2000 nM, an IC50 ([1]; read-out: pIC50 (converted)) of 2000 nM and an IC50 ([2]; read-out: IC50) of 2000 nM. For the same compound, the IC50 ([2]; read-out: pIC50 (converted)) was 2000 nM, the IC50 ([3]; read-out: IC50) was 12000 nM and the IC50 ([3]; read-out: pIC50 (converted)) was 12000 nM. The ΔTm [4] was 0.6 °C and the Activity [5] was “Active”.
